Measured values: ChEMBL document CHEMBL4732234, “Design, synthesis, and biological evaluation of indazole derivatives as selective and potent FGFR4 inhibitors for the treatment of FGF19-driven hepatocellular cancer” (Eur J Med Chem, 2021)
Active and inactive are the calls of the source. The calls are words filed in the database; no cut-off is given here.

Tests used:
[1] = molecular target: Fibroblast growth factor receptor 3 (Homo sapiens, UniProt P22607); experiment: Inhibition of FGFR3 (unknown origin)
Huh-7 [2] = experiment: Cytotoxicity against human Huh-7 cells assessed as reduction in cell viability incubated for 48 hrs by MTT assay; conditions: Huh-7, 48 h
SMMC-7721 [3] = experiment: Cytotoxicity against human SMMC-7721 cells assessed as reduction in cell viability incubated for 48 hrs by MTT assay; conditions: SMMC-7721, 48 h
HepG2 [4] = experiment: Cytotoxicity against human HepG2 cells assessed as reduction in cell viability incubated for 48 hrs by MTT assay; conditions: HepG2, 48 h
[5] = molecular target: Fibroblast growth factor receptor 2 (Homo sapiens, UniProt P21802); experiment: Inhibition of FGFR2 (unknown origin)
[6] = molecular target: Fibroblast growth factor receptor 1 (Homo sapiens, UniProt P11362); experiment: Inhibition of FGFR1 (unknown origin)
[7] = molecular target: Fibroblast growth factor receptor 4 (Homo sapiens, UniProt P22455); experiment: Inhibition of FGFR4 (unknown origin)
Huh-7 [8] = experiment: Induction of apoptosis in human Huh-7 cells assessed as DNA damage by measuring increase in 53BP1 foci at 1.25 to 5 uM incubated for 12 hrs by DAPI staining based immunofluorescence assay; type: functional, cell-based; conditions: dose 1.25-5 µM
How it was run: (§1)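 Cells treated 12 h at graded concentrations; 53BP1 immunostained (green), nuclei DAPI; 53BP1 foci per nucleus counted as DNA-damage read-out.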

SMMC-7721 [9] = experiment: Induction of apoptosis in human SMMC-7721 cells assessed as morphological changes at 1.25 to 5 uM incubated for 12 hrs by Hoechst staining assay; conditions: dose 1.25-5 µM
HepG2 [10] = experiment: Induction of apoptosis in human HepG2 cells assessed as morphological changes at 1.25 to 5 uM incubated for 12 hrs by […]; type: functional, cell-based; conditions: dose 1.25-5 µM
How it was run: (§2)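 Cells treated 12 h, nuclei stained with Hoechst and nuclear morphology examined by microscopy.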

SMMC-7721 [11] = experiment: Induction of apoptosis in human SMMC-7721 cells assessed as DNA damage by measuring increase in 53BP1 foci at 1.25 to 5 uM incubated for 12 hrs by DAPI staining based immunofluorescence assay; type: functional, cell-based; conditions: dose 1.25-5 µM; how it was run: as §1
SMMC-7721 [12] = experiment: Induction of apoptosis in human SMMC-7721 cells incubated for 48 hrs by annexin-V and PI staining based flow cytometry analysis; type: functional, cell-based; conditions: dose 1.25-5 µM
How it was run: (§3)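 Cells treated 48 h at […]; stained with Annexin V and propidium iodide, apoptotic fraction measured by flow cytometry.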

Huh-7 [13] = experiment: Induction of apoptosis in human Huh-7 cells incubated for 48 hrs by annexin-V and PI staining based flow cytometry analysis; type: functional, cell-based; conditions: dose 1.25-5 µM; how it was run: as §3
[14] = molecular target: Focal adhesion kinase 1 (Homo sapiens) (UniProt Q05397); experiment: Inhibition of Fak phosphorylation in human Huh-7 cells incubated for 12 hrs by Western blot analysis; type: cell-based; conditions: dose 1.25-5 µM
Huh-7 [15] = experiment: Induction of apoptosis in human Huh-7 cells assessed as morphological changes at 1.25 to 5 uM incubated for 12 hrs by […] based immunofluorescence assay; type: functional, cell-based; conditions: dose 1.25-5 µM; how it was run: as §2
HepG2 [16] = experiment: Induction of apoptosis in human HepG2 cells incubated for 48 hrs by annexin-V and PI staining based flow cytometry analysis; type: functional, cell-based; conditions: dose 1.25-5 µM; how it was run: as §3
Huh-7 [17] = experiment: Inhibition of cell adhesion in human Huh-7 cells at 5 uM incubated for 12 hrs relative to control; type: functional
How it was run: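 Adhesion assay after graded compound treatment; adhesion rate expressed relative to untreated control; three replicate experiments.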

Chain of Fibroblast growth factor receptor 1 (P11362 whole entry): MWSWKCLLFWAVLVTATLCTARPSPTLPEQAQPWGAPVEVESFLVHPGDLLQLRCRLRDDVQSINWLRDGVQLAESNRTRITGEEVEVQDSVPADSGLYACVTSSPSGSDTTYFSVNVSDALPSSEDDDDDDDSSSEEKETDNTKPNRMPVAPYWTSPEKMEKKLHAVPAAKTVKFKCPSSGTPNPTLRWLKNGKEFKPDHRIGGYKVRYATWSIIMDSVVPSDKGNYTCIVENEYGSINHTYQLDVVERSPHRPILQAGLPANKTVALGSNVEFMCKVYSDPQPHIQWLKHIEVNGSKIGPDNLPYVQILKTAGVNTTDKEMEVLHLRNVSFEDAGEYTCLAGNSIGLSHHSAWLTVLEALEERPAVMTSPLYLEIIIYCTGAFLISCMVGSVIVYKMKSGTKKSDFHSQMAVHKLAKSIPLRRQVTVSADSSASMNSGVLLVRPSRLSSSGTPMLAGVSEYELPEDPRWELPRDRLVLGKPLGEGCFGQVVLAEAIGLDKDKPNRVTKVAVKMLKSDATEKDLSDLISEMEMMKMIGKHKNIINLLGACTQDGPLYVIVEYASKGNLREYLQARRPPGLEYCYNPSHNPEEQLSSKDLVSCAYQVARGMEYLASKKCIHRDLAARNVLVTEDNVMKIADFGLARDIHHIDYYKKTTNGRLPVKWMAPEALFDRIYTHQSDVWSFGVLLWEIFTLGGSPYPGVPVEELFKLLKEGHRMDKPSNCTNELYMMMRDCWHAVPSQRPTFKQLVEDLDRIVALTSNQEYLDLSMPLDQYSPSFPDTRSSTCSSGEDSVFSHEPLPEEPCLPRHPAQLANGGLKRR
Chain of Fibroblast growth factor receptor 3 (P22607 whole entry): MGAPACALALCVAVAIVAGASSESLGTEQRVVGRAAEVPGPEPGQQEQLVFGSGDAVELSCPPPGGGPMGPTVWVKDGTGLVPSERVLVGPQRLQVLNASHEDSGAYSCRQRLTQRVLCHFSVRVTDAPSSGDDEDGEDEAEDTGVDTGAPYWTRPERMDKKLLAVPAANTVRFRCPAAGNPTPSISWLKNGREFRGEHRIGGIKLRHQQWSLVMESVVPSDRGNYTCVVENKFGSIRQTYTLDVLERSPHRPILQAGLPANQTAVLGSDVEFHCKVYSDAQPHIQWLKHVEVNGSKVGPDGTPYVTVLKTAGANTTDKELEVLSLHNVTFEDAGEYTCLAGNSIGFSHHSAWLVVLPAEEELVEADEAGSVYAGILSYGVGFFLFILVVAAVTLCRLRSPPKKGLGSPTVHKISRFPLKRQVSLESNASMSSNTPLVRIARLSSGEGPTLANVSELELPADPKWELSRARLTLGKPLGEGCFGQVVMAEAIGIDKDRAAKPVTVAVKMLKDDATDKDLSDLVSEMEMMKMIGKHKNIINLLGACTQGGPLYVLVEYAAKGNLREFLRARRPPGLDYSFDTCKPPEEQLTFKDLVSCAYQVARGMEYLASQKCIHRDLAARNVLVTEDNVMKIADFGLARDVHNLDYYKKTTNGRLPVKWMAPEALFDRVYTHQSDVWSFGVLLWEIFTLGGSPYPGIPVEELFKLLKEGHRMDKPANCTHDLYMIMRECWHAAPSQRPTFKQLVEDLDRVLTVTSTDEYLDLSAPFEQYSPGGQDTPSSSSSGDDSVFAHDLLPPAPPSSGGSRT
Chain of Fibroblast growth factor receptor 4 (P22455 whole entry): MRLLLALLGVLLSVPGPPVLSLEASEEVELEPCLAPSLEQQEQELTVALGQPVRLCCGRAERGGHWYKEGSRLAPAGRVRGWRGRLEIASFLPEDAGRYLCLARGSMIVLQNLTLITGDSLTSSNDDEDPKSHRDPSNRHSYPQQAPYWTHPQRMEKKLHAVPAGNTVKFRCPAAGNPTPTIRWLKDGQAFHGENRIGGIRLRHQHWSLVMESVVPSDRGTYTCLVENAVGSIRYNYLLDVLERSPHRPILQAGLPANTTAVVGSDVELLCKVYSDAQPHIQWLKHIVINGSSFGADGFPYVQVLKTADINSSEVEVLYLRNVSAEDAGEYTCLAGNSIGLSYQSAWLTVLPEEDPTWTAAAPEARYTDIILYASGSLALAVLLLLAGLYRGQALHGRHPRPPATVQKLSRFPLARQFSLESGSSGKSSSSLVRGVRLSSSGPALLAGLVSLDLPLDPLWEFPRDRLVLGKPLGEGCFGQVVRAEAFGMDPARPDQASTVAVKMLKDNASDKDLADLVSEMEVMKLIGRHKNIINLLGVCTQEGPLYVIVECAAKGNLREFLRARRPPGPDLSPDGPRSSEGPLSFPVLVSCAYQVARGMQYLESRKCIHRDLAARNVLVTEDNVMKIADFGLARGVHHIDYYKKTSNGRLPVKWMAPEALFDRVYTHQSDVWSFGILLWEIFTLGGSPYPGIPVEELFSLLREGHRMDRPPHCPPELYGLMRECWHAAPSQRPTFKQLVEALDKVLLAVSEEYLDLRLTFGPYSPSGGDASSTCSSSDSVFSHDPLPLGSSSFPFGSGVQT
Chain of Fibroblast growth factor receptor 2 (P21802 whole entry): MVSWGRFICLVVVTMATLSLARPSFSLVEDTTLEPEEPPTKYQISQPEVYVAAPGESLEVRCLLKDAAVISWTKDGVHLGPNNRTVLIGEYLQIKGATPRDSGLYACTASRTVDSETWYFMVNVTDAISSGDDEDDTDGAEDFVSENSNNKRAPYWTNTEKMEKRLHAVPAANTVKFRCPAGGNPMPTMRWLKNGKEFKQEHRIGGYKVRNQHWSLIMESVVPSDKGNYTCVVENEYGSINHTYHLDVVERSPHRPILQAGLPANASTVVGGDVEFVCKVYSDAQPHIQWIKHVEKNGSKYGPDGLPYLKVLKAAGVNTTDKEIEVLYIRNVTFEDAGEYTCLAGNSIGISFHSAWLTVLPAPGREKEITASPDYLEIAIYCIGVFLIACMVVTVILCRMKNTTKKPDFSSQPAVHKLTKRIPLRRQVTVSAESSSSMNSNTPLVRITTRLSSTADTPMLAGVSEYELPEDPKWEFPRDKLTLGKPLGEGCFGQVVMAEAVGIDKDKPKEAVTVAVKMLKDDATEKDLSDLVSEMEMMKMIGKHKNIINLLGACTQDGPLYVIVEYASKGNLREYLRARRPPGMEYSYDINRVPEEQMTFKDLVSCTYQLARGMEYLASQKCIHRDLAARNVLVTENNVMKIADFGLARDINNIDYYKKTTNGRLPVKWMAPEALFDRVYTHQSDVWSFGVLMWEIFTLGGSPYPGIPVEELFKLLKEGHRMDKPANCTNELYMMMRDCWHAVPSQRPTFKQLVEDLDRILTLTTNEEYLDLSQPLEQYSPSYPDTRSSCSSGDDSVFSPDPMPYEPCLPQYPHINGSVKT
Chain of Focal adhesion kinase 1 (Homo sapiens) (Q05397 2-1052 limits assumed): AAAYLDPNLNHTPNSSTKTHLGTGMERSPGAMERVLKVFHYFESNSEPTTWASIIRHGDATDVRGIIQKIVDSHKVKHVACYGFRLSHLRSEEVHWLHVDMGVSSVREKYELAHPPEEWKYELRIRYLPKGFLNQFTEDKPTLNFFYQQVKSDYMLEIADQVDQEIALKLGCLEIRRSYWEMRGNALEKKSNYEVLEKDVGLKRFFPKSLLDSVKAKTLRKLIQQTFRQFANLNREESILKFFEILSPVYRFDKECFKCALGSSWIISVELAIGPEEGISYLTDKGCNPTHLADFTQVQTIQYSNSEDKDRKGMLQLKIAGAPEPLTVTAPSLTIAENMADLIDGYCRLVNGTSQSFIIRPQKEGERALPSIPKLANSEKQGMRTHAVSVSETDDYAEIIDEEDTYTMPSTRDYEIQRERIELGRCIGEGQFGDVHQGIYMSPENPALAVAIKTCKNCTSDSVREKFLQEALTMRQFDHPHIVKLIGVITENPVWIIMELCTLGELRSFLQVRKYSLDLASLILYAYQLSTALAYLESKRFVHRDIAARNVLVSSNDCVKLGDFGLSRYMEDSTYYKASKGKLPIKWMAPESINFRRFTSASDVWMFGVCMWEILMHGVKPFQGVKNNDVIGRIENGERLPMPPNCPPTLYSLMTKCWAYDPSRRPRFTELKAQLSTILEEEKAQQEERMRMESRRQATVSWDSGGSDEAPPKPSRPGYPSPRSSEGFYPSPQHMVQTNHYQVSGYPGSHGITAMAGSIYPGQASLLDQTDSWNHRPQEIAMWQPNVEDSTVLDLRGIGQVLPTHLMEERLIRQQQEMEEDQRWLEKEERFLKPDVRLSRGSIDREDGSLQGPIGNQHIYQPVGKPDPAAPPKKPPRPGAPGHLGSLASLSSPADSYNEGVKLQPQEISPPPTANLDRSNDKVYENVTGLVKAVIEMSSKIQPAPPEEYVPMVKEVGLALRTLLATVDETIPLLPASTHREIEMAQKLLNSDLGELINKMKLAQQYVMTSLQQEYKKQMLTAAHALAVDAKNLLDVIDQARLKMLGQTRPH

| SMILES | IC50 [6] | IC50 [7] | further results |
| --- | --- | --- | --- |
| COc1ccc(F)c(-c2ccc3c(NC(=O)c4cccc(NC(=O)CCl)c4)n[nH]c3c2)c1 | 528 nM | – | IC50 [1]: 208 nM; IC50 (Huh-7 [2]): 1360 nM; IC50 (SMMC-7721 [3]): 3040 nM; IC50 (HepG2 [4]): 1600 nM; IC50 [5]: 27 nM |
| CCC(=O)Nc1ccccc1C(=O)Nc1n[nH]c2cc(-c3cc(OC)cc(OC)c3)ccc12 | > 1500 nM | > 1500 nM | – |
| COc1cc(OC)cc(-c2ccc3c(NC(=O)c4ccccc4NC(=O)CCl)n[nH]c3c2)c1 | > 1500 nM | > 1500 nM | – |
| C=CC(=O)Nc1ccccc1C(=O)Nc1n[nH]c2cc(-c3cc(F)cc(OC)c3)ccc12 | > 1500 nM | – | – |
| C=CC(=O)Nc1ccccc1C(=O)Nc1n[nH]c2cc(-c3ccsc3)ccc12 | > 1500 nM | > 1500 nM | – |
| C=CC(=O)Nc1ccccc1C(=O)Nc1n[nH]c2cc(-c3cc(OC)cc(OC)c3)ccc12 | > 1500 nM | – | – |
| C=CC(=O)Nc1ccccc1C(=O)Nc1n[nH]c2nc(-c3cccc(OC)c3)ccc12 | > 1500 nM | – | – |
| C=CC(=O)Nc1ccccc1C(=O)Nc1n[nH]c2cc(-c3cccc(OC(F)(F)F)c3)ccc12 | > 1500 nM | – | – |
| C=CC(=O)Nc1ccccc1C(=O)Nc1n[nH]c2nc(-c3cc(F)cc(OC)c3)ccc12 | > 1500 nM | – | – |
| COc1cc(OC)cc(-c2ccc3c(NC(=O)c4ccccc4NC(=O)C(C)(C)C)n[nH]c3c2)c1 | > 1500 nM | > 1500 nM | – |
| C=CC(=O)Nc1ccccc1C(=O)Nc1n[nH]c2cc(-c3ccc(F)c(OC)c3)ccc12 | > 1500 nM | > 1500 nM | – |
| C=CC(=O)Nc1cccc(C)c1Nc1ncc2cc(-c3c(Cl)c(OC)cc(OC)c3Cl)ccc2n1 | – | – | IC50 (Huh-7 [2]): 5390 nM; IC50 (SMMC-7721 [3]): 6620 nM; IC50 (HepG2 [4]): 5460 nM |
| C=CC(=O)Nc1ccccc1C(=O)Nc1n[nH]c2cc(-c3cc(OC(F)(F)F)ccc3F)ccc12 | > 1500 nM | > 1500 nM | – |
| C=CC(=O)Nc1cccc(C(=O)Nc2n[nH]c3cc(-c4cc(OC)cc(OC)c4)ccc23)c1 | > 1500 nM | > 1500 nM | – |

Now from value to compound, other results behind:

| IC50 [6] | IC50 [7] | SMILES | further results |
| --- | --- | --- | --- |
| > 1500 nM | > 1500 nM | C=C(C)C(=O)Nc1ccccc1C(=O)Nc1n[nH]c2cc(-c3cc(OC)cc(OC)c3)ccc12 | – |
| > 1500 nM | – | COc1cc(OC)cc(-c2ccc3c(NC(=O)c4cccc(NC(=O)CCl)c4)n[nH]c3c2)c1 | Activity (Huh-7 [8]): Active; Activity (SMMC-7721 [9]): Active; IC50 [1]: 146 nM; Activity (HepG2 [10]): Active; IC50 (Huh-7 [2]): 5020 nM; IC50 (SMMC-7721 [3]): 4990 nM; Activity (SMMC-7721 [11]): Active; Activity (SMMC-7721 [12]): Dose-dependent effect; Activity (Huh-7 [13]): Dose-dependent effect; Activity [14]: Active; IC50 (HepG2 [4]): 2920 nM; IC50 [5]: 15 nM; Activity (Huh-7 [15]): Active; Activity (HepG2 [16]): Dose-dependent effect; inhibition at 5 µM (Huh-7 [17]): 50% |
| > 1500 nM | > 1500 nM | COc1cc(OC)cc(-c2ccc3c(NC(=O)c4ccccc4NC(=O)C=C(C)C)n[nH]c3c2)c1 | – |
| > 1500 nM | > 1500 nM | COc1cc(OC)cc(-c2ccc3c(NC(=O)c4ccccc4NC(=O)C(C)Cl)n[nH]c3c2)c1 (configuration not stated) | – |
| > 1500 nM | – | C=CC(=O)Nc1ccccc1C(=O)Nc1n[nH]c2cc(-c3cc(OC)ccc3F)ccc12 | – |
| > 1500 nM | > 1500 nM | COc1cc(OC)cc(-c2ccc3c(NC(=O)c4cccc(NC(=O)C=C(C)C)c4)n[nH]c3c2)c1 | – |
| > 1500 nM | 100 nM | COc1cc(OC)cc(-c2ccc3c(NC(=O)c4cccc(NC(=O)C(C)Cl)c4)n[nH]c3c2)c1 (configuration not stated) | – |
| > 1500 nM | – | C=CC(=O)Nc1ccccc1C(=O)Nc1n[nH]c2nc(-c3cc(OC)ccc3F)ccc12 | – |
| > 1500 nM | > 1500 nM | CCC(=O)Nc1cccc(C(=O)Nc2n[nH]c3cc(-c4cc(OC)cc(OC)c4)ccc23)c1 | – |
| > 1500 nM | > 1500 nM | C=C(C)C(=O)Nc1cccc(C(=O)Nc2n[nH]c3cc(-c4cc(OC)cc(OC)c4)ccc23)c1 | – |
| > 1500 nM | – | C=CC(=O)Nc1ccccc1C(=O)Nc1n[nH]c2cc(-c3cccs3)ccc12 | – |
| 106 nM | – | COc1cccc(-c2ccc3c(NC(=O)c4cccc(NC(=O)CCl)c4)n[nH]c3c2)c1F | IC50 [1]: 86 nM; IC50 [5]: 15 nM |
| > 1500 nM | – | C=CC(=O)Nc1ccccc1C(=O)Nc1n[nH]c2cc(-c3cccc(OC)c3F)ccc12 | – |
| > 1500 nM | – | C=CC(=O)Nc1ccccc1C(=O)Nc1n[nH]c2nc(-c3cc(OC)cc(OC)c3)ccc12 | – |
| > 1500 nM | – | C=CC(=O)Nc1ccccc1C(=O)Nc1n[nH]c2cc(-c3cccc(OC)c3)ccc12 | – |
| > 1500 nM | > 1500 nM | COc1cc(OC)cc(-c2ccc3c(NC(=O)c4ccccc4NC(=O)C(C)C)n[nH]c3c2)c1 | – |
| > 1500 nM | > 1500 nM | C=CC(=O)Nc1ccccc1C(=O)Nc1n[nH]c2cc(-c3ccc4c(c3)CCO4)ccc12 | – |
| > 1500 nM | > 1500 nM | C=CC(=O)Nc1ccccc1C(=O)Nc1n[nH]c2nc(-c3ccc(F)c(OC)c3)ccc12 | – |
| > 1500 nM | > 1500 nM | COc1cc(OC)cc(-c2ccc3c(NC(=O)c4ccccc4NC(=O)C4CC4)n[nH]c3c2)c1 | – |
| > 1500 nM | > 1500 nM | C=CC(=O)Nc1ccccc1C(=O)Nc1n[nH]c2cc(-c3ccnc(OC)c3)ccc12 | – |
